Screening data (PubChem)
5HT1a antag: antagonists of human 5-HT1a serotonin receptor. P08908. CHO 5-HT1a Ga15 NFAT-bla reporter, antagonist mode. inhibition, % at 10 µM. hit rate 0.68% among 62,000. AID 612;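 active = inhibition above the mean of all tested compounds plus 3 SD, cut at about 43% in these data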;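 note: receptor stimulated by 5-CT agonist at 100 nM near EC80; beta-lactamase reporter measured by ratiometric fluorescence of a cleavable substrate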
Target sequence (P08908 whole entry, looked up): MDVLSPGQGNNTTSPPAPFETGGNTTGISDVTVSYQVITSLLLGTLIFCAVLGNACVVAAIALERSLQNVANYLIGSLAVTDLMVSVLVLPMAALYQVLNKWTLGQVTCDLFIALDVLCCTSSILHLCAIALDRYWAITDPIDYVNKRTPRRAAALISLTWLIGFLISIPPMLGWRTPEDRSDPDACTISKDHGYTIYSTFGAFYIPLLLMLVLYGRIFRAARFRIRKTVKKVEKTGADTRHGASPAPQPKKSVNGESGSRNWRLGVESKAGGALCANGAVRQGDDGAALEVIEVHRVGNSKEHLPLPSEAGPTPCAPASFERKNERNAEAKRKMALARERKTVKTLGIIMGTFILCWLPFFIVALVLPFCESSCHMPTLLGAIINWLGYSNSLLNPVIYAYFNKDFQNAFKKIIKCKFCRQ
HTR1E agonist: activates the human 5-HT1E serotonin receptor. P28566. CHO 5-HT1E Ga15 NFAT-bla reporter, FRET; 0% DMSO wells, 100% control agonist wells. activation, % at 6 µM. hit rate 0.69% among 65,000;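 active = activation above a set limit, the screen-wide mean activation plus 3 SD, cut at about 8.5% in these data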
S1P3 agonist: S1P3 (human) receptor agonism; hit rate 0.1% among 60,000; activation, % at 4.5 µM; S1P3 NFAT-BLA reporter cells, FRET ratio; relative to 1 µM S1P, basal subtracted; Q99500; AID 373;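 active = activation above the screen-wide mean plus 3 SD, cut at about 4.5% in these data, passing the limit was not always enough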
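material = human S1P3 NFAT-BLA reporter CHO cells | schedule = 4 h compound at 37 °C, 2 h substrate at RT | measured by = fluorescent BLA substrate, ex 405 nm, em 460/535 nm ratio | controls = 1 µM S1P reference | replication = primary once, confirmation triplicate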
5HT1E antag: 5-HT1E (human) receptor antagonism. CHO 5-HT1E Ga15 NFAT-bla reporter, FRET, antagonist. inhibition, % at 6 µM. hit rate 0.99% among 65,000;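 active = inhibition above a set limit, the mean inhibition across every tested compound plus 3 SD, cut at about 29% in these data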;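 note: signal is the 460 over 535 nm emission ratio of beta-lactamase substrate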
HTR1A agonist: activates the human 5-HT1a serotonin receptor | CHO 5-HT1a Ga15 NFAT-bla reporter, FRET ratio; 0% basal, 100% maximal reference agonist | activation, % at 10 µM | hit rate 0.56% among 65,000 | AID 567;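 active = activation above the screen-wide mean activation plus 3 SD, cut at about 19% in these data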
S1P1 ag pot: activates or potentiates agonism at human S1P1 receptor; S1P1 CRE-bla cells, forskolin, beta-lactamase FRET, potentiator mode; S1P1 agonist co-added at EC20, 2 nM; 100% = saturating reference agonist, 0% = basal; hit rate 0.57% among 56,000; activation, % at 9.5 µM; AID 449;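 active = activation above a cutoff set at the mean activation of all tested compounds plus 3 SD, cut at about 54% in these data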;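 note: forskolin at 4 µM as EC80 and the EC20 agonist is SEW2871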
A number is an active result. The list is not random: actives were taken first. Their share in the collection is about 2.9%.

What do the screens show for `Cc1ccc(-n2ncc3c(N4CCN(c5ccccc5)CC4)ncnc32)c(C)c1`?
HTR1E agonist: inactive; S1P3 agonist: inactive; 5HT1E antag: 51; HTR1A agonist: inactive; S1P1 ag pot: inactive

What do the screens show for `N#CCSc1nc2sc3c(c2c(=O)n1C1CCCCC1)CCCC3`?
HTR1E agonist: 13; S1P3 agonist: inactive; 5HT1E antag: inactive; HTR1A agonist: inactive; S1P1 ag pot: inactive

What do the screens show for `Cc1ccc(S(=O)(=O)N(CCO)c2cc3c(s2)CCCC3)cc1`?
5HT1a antag: inactive; HTR1E agonist: inactive; S1P3 agonist: inactive; 5HT1E antag: inactive; HTR1A agonist: inactive; S1P1 ag pot: inactive

What do the screens show for `C=CCNc1nc(-c2c(C)nc3sccn23)cs1`?
5HT1a antag: inactive; HTR1E agonist: inactive; S1P3 agonist: inactive; 5HT1E antag: inactive; HTR1A agonist: inactive

What do the screens show for `CN(C)S(=O)(=O)c1ccc(/C(O)=C2/C(=O)C(=O)N(CCN3CCCCC3)C2c2cccnc2)cc1` (stereo not given)?
5HT1a antag: inactive; HTR1E agonist: inactive; S1P3 agonist: inactive; 5HT1E antag: inactive; HTR1A agonist: inactive; S1P1 ag pot: inactive

Results for N#CCCN1CCN(C(=S)c2ccc(-c3cc(Cl)ccc3Cl)o2)CC1 ?
5HT1a antag: inactive; HTR1E agonist: inactive; S1P3 agonist: inactive; 5HT1E antag: 31; HTR1A agonist: inactive; S1P1 ag pot: inactive

How did CCCCOc1cccc(C(=O)Nc2ccc(N3CCN(CC)CC3)cc2)c1 do in these assays?
5HT1a antag: inactive; HTR1E agonist: inactive; S1P3 agonist: inactive; 5HT1E antag: inactive; HTR1A agonist: inactive; S1P1 ag pot: inactive

How did Cc1c(C)[n+](=O)c2c(n1[O-])CCCCC2 do in these assays?
5HT1a antag: inactive; HTR1E agonist: 22.9; S1P3 agonist: inactive; 5HT1E antag: inactive; HTR1A agonist: inactive; S1P1 ag pot: inactive

Results for CCOC(=O)c1ccc(NC(=O)Cn2cc3c(n2)CCC(C)C3)cc1 (stereo not given) ?
5HT1a antag: inactive; HTR1E agonist: inactive; S1P3 agonist: inactive; 5HT1E antag: inactive; HTR1A agonist: inactive; S1P1 ag pot: inactive

How did COc1ccc(-n2c(C)c(C(C)=O)c3cc(O)ccc32)cc1 do in these assays?
HTR1E agonist: inactive; S1P3 agonist: inactive; 5HT1E antag: inactive; HTR1A agonist: inactive; S1P1 ag pot: 76.2

How did CCOc1ccccc1CN(CCc1ccc2c(c1)OCO2)Cc1ccccn1 do in these assays?
5HT1a antag: 48; HTR1E agonist: inactive; S1P3 agonist: inactive; 5HT1E antag: inactive; HTR1A agonist: inactive; S1P1 ag pot: inactive

Results for Cc1nn(C/C(C#N)=N\O)c(C)[n+]1N ?
5HT1a antag: inactive; HTR1E agonist: inactive; S1P3 agonist: inactive; 5HT1E antag: inactive; HTR1A agonist: inactive; S1P1 ag pot: inactive

How did C=CCn1c(=N)c(C(=O)NCCCOC)cc2c(=O)n3ccccc3nc21 do in these assays?
5HT1a antag: inactive; HTR1E agonist: inactive; S1P3 agonist: inactive; 5HT1E antag: inactive; HTR1A agonist: 20; S1P1 ag pot: inactive

What do the screens show for `CCOc1cc(S(=O)(=O)NCc2ccccn2)c(C)cc1C`?
5HT1a antag: inactive; HTR1E agonist: inactive; S1P3 agonist: inactive; 5HT1E antag: inactive; HTR1A agonist: 53; S1P1 ag pot: inactive

What do the screens show for `CCCCC(=O)NC(Nc1nc(C2CC2)cs1)(C(=O)OCC)C(F)(F)F` (stereo not given)?
5HT1a antag: inactive; HTR1E agonist: inactive; S1P3 agonist: 5.3; 5HT1E antag: inactive; HTR1A agonist: inactive; S1P1 ag pot: inactive

How did CC(=O)c1cc2c(cc1NC(=O)CN1CCN(c3cccc(C(F)(F)F)c3)CC1)OCO2 do in these assays?
5HT1a antag: inactive; HTR1E agonist: inactive; 5HT1E antag: inactive; HTR1A agonist: inactive

Results for CCOc1ccccc1N1CCN(Cc2ccc(OC)c(OC)c2OC)CC1 ?
5HT1a antag: 80; HTR1E agonist: 17; S1P3 agonist: inactive; 5HT1E antag: inactive; HTR1A agonist: inactive; S1P1 ag pot: inactive

What do the screens show for `CN(C)c1cc(-c2ccccc2)nc(N)n1`?
5HT1a antag: inactive; HTR1E agonist: inactive; S1P3 agonist: inactive; 5HT1E antag: inactive; HTR1A agonist: inactive; S1P1 ag pot: inactive

What do the screens show for `CC(C)Sc1nc(N2CCOCC2)c2c(c1C#N)CC(C)(C)SC2`?
5HT1a antag: inactive; HTR1E agonist: inactive; S1P3 agonist: inactive; 5HT1E antag: inactive; HTR1A agonist: inactive; S1P1 ag pot: inactive

What do the screens show for `O=C(O)c1cc(Cl)c2ccccc2c1O`?
5HT1a antag: inactive; HTR1E agonist: inactive; S1P3 agonist: inactive; 5HT1E antag: inactive; HTR1A agonist: inactive; S1P1 ag pot: inactive

How did N=c1c(C(=O)NCc2ccc(F)cc2)cc2c(=O)n3ccccc3nc2n1CCCN1CCOCC1 do in these assays?
5HT1a antag: inactive; HTR1E agonist: inactive; S1P3 agonist: inactive; 5HT1E antag: inactive; HTR1A agonist: 31; S1P1 ag pot: inactive

Results for COc1cc(C(=O)Nc2nc3ccccc3[nH]2)cc(OC)c1OC ?
5HT1a antag: inactive; HTR1E agonist: inactive; S1P3 agonist: inactive; 5HT1E antag: inactive; HTR1A agonist: inactive; S1P1 ag pot: inactive

Results for O=C(NC1CCCCC1)C(c1ccc(F)cc1)N(Cc1ccco1)C(=O)Cn1nnc2ccccc21 (stereo not given) ?
5HT1a antag: inactive; HTR1E agonist: inactive; S1P3 agonist: inactive; 5HT1E antag: inactive; HTR1A agonist: inactive; S1P1 ag pot: inactive

How did CSC1=NC(NCCCO)c2c(sc3c2CC(C)(C)OC3)N1 (stereo not given) do in these assays?
5HT1a antag: inactive; HTR1E agonist: inactive; S1P3 agonist: inactive; 5HT1E antag: inactive; HTR1A agonist: inactive; S1P1 ag pot: inactive

Results for Cc1ccc(S(=O)(=O)N2CCN(S(=O)(=O)c3ccc(C)cc3)C3OCCOC32)cc1 (stereo not given) ?
5HT1a antag: inactive; HTR1E agonist: inactive; S1P3 agonist: inactive; 5HT1E antag: inactive; HTR1A agonist: inactive; S1P1 ag pot: inactive

What do the screens show for `CCOc1ccc2[nH]cc(C(=O)N3CCN(CC)CC3)c(=O)c2c1`?
5HT1a antag: inactive; HTR1E agonist: inactive; S1P3 agonist: inactive; 5HT1E antag: inactive; HTR1A agonist: inactive; S1P1 ag pot: inactive

Results for COC(=O)Nc1nc2ccc(C(=O)c3ccccc3)cc2[nH]1 ?
HTR1E agonist: inactive; S1P3 agonist: inactive; 5HT1E antag: 75; HTR1A agonist: inactive; S1P1 ag pot: inactive

What do the screens show for `COc1ccc(-c2nnc3n2N=C(c2cccc(Br)c2)CS3)cc1OC`?
5HT1a antag: inactive; HTR1E agonist: inactive; S1P3 agonist: inactive; 5HT1E antag: inactive; HTR1A agonist: inactive; S1P1 ag pot: inactive

Results for COc1cc2c(cc1NC(=O)CSc1nnc(Cc3cccs3)n1C)oc1ccccc12 ?
5HT1a antag: inactive; HTR1E agonist: inactive; S1P3 agonist: inactive; 5HT1E antag: inactive; HTR1A agonist: inactive; S1P1 ag pot: inactive

Results for Cc1ccc(NC(=O)COC(=O)c2ccc3c(c2)NC(=O)C2CCCN32)cc1C (stereo not given) ?
5HT1a antag: inactive; HTR1E agonist: inactive; S1P3 agonist: inactive; 5HT1E antag: inactive; HTR1A agonist: inactive; S1P1 ag pot: inactive
